Measured values: ChEMBL document CHEMBL5653631, “A Potent and Selective ULK1 Inhibitor Suppresses Autophagy and Sensitizes Cancer Cells to Nutrient Stress” (iScience, 2018)

Tests used:
[1] = target: Serine/threonine-protein kinase SIK1 (Homo sapiens) (UniProt P57059); assay: Inhibition of human recombinant SIK at 500 nM in presence of ATP by radiometric assay relative to control
[2] = target: Serine/threonine-protein kinase B-raf (Homo sapiens) (UniProt P15056); assay: Inhibition of human recombinant BRAF at 500 nM in presence of ATP by radiometric assay relative to control
How it was run: (§1)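 Part of a radiometric in vitro activity panel of 327 recombinant human kinases. Each kinase was tested in duplicate at one inhibitor concentration. Activity remaining was expressed as a percentage of the vehicle control, and percent inhibition was taken as 100 minus that value.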

[3] = target: Mitogen-activated protein kinase 11 (Homo sapiens) (UniProt Q15759); assay: Inhibition of human recombinant p38beta at 500 nM related to control ULK1
Mitogen-activated protein kinase 11 (Homo sapiens), sequence (Q15759 whole entry): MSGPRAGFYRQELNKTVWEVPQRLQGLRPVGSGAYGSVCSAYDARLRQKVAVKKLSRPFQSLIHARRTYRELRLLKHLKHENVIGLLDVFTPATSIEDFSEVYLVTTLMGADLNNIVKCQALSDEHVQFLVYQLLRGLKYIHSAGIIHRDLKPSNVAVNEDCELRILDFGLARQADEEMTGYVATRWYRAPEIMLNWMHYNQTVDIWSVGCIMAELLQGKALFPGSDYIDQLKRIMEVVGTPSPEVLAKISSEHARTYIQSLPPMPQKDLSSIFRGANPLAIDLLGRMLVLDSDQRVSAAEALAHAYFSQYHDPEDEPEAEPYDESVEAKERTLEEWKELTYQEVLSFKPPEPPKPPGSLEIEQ

[4] = target: T1, Serine/threonine-protein kinase STK11 (Homo sapiens) (UniProt Q15831); assay: Inhibition of human recombinant LKB1 at 500 nM related to control ULK1
T1 sequence (whole entry): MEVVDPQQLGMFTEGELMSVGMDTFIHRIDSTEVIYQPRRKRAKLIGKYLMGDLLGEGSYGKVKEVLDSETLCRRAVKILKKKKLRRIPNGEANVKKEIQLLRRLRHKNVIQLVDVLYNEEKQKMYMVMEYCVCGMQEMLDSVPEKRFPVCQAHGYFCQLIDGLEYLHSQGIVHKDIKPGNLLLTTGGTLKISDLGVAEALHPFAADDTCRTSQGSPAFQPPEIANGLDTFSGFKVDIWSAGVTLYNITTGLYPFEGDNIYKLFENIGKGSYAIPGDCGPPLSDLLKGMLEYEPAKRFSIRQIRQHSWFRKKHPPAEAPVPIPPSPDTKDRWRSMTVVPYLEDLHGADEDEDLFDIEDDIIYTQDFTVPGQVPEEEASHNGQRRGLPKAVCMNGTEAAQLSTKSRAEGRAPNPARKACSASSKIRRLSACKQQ

[5] = target: T2, Tyrosine-protein kinase TXK (Homo sapiens) (UniProt P42681); assay: Inhibition of human recombinant TXK at 15 nM related to control ULK1
T2 sequence (whole entry): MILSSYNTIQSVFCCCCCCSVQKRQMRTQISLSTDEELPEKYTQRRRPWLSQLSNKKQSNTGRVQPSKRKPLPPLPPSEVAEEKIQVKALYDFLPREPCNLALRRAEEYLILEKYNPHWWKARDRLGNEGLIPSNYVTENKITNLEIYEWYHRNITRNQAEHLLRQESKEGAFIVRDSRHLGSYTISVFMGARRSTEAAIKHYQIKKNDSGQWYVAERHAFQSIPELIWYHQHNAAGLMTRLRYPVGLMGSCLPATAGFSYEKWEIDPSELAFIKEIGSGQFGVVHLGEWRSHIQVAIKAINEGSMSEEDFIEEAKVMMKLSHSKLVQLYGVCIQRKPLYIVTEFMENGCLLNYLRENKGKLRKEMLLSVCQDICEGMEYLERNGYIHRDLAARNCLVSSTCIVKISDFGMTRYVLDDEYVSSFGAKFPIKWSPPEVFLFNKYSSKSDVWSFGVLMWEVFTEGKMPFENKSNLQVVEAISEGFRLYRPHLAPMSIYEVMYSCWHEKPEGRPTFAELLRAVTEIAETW

[6] = target: MAP kinase-activated protein kinase 2 (Homo sapiens) (UniProt P49137); assay: Inhibition of human recombinant MAPKAPK2 at 15 nM in presence of ATP by radiometric assay relative to control
MAP kinase-activated protein kinase 2 (Homo sapiens), sequence (P49137 whole entry, looked up): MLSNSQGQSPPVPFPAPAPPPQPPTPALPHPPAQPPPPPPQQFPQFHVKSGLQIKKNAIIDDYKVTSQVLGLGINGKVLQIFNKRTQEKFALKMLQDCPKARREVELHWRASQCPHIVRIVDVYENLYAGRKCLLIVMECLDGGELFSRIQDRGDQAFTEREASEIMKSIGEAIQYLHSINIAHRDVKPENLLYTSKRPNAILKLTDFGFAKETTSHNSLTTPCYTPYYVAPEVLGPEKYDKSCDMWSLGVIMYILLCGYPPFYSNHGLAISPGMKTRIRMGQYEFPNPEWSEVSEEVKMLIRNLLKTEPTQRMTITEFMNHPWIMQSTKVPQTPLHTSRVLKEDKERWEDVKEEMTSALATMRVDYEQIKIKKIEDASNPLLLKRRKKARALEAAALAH

[7] = target: Receptor-interacting serine/threonine-protein kinase 2 (Homo sapiens) (UniProt O43353); assay: Inhibition of human recombinant RIPK2 at 15 nM in presence of ATP by radiometric assay relative to control
Receptor-interacting serine/threonine-protein kinase 2 (Homo sapiens), sequence (O43353 whole entry): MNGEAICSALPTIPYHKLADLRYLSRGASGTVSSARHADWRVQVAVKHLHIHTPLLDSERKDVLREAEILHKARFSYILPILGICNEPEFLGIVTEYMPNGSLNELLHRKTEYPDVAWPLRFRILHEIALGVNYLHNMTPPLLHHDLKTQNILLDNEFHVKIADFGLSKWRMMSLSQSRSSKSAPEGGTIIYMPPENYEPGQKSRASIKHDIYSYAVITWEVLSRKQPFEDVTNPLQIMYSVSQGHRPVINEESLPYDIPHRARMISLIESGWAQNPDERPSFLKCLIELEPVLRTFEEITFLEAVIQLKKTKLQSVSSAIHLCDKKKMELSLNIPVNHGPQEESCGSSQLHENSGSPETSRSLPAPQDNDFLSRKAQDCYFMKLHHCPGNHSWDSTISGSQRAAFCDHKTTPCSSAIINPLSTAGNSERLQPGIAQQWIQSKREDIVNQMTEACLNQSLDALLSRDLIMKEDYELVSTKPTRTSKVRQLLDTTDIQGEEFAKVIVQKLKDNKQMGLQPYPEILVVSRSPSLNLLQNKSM

[8] = target: Serine/threonine-protein kinase 35 (Homo sapiens) (UniProt Q8TDR2); assay: Inhibition of human recombinant CLIK1 at 40 nM related to control ULK1
Serine/threonine-protein kinase 35 (Homo sapiens), sequence (Q8TDR2 whole entry): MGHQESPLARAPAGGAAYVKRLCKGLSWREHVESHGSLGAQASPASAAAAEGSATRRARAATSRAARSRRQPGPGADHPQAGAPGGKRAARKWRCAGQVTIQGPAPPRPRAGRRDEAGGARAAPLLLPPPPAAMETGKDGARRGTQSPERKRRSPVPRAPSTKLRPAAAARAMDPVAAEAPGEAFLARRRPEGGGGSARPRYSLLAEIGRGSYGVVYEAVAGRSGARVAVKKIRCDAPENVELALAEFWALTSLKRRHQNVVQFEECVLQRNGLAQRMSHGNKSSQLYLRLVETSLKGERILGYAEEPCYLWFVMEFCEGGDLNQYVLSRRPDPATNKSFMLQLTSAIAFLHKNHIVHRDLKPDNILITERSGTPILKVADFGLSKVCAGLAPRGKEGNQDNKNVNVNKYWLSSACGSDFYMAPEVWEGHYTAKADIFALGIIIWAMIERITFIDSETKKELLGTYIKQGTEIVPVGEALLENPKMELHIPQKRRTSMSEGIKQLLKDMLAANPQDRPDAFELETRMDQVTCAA

[9] = target: Serine/threonine-protein kinase N1 (Homo sapiens) (UniProt Q16512); assay: Inhibition of human recombinant PKN1 at 40 nM related to control ULK1
Serine/threonine-protein kinase N1 (Homo sapiens), sequence (Q16512 2-942 limits assumed): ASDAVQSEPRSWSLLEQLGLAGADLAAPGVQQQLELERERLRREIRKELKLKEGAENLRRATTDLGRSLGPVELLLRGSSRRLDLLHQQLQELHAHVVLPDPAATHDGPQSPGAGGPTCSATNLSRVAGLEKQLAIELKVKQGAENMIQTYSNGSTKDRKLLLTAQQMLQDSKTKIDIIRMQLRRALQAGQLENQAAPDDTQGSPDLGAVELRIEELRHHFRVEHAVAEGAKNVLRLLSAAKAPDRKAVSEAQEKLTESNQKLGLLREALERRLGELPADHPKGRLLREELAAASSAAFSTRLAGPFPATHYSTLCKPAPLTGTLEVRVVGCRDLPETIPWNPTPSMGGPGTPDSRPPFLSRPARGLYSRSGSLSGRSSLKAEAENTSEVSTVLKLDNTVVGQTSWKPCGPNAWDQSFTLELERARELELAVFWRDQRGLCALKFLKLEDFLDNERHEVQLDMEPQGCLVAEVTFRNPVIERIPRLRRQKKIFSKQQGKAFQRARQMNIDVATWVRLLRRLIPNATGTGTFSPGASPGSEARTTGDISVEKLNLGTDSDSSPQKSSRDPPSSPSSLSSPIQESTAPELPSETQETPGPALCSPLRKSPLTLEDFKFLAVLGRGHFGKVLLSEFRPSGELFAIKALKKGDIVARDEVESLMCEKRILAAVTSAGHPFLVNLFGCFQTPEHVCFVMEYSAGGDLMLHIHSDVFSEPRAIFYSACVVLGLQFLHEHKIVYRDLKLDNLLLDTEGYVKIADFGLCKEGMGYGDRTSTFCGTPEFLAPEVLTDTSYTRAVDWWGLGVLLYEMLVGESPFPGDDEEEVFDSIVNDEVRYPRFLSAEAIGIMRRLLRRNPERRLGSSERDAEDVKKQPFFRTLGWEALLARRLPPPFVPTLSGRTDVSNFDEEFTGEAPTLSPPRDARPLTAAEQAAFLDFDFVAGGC

[10] = target: Myosin light chain kinase 2, skeletal/cardiac muscle (Homo sapiens) (UniProt Q9H1R3); assay: Inhibition of human recombinant skMLCK at 40 nM in presence of ATP by radiometric assay relative to control
Myosin light chain kinase 2, skeletal/cardiac muscle (Homo sapiens), sequence (Q9H1R3 whole entry): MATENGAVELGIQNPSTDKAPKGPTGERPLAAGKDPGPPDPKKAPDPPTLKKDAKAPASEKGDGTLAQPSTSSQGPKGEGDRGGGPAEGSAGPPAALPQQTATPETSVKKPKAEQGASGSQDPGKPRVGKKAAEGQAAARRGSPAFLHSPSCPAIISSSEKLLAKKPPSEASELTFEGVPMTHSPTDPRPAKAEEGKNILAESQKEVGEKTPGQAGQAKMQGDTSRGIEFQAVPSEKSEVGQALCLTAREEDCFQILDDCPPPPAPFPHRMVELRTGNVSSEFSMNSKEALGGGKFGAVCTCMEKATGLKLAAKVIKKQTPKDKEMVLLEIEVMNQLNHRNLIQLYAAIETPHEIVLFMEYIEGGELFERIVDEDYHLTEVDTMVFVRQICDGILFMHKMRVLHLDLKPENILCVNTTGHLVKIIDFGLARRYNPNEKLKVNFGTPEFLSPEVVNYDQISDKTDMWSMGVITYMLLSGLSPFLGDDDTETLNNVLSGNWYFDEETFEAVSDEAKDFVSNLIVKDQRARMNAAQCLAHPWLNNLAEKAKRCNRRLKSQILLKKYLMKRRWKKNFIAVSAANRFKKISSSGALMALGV

[11] = target: Serine/threonine-protein kinase 38-like (Homo sapiens) (UniProt Q9Y2H1); assay: Inhibition of human recombinant NDR2 at 40 nM related to control ULK1
Serine/threonine-protein kinase 38-like (Homo sapiens), sequence (Q9Y2H1 2-464 limits assumed): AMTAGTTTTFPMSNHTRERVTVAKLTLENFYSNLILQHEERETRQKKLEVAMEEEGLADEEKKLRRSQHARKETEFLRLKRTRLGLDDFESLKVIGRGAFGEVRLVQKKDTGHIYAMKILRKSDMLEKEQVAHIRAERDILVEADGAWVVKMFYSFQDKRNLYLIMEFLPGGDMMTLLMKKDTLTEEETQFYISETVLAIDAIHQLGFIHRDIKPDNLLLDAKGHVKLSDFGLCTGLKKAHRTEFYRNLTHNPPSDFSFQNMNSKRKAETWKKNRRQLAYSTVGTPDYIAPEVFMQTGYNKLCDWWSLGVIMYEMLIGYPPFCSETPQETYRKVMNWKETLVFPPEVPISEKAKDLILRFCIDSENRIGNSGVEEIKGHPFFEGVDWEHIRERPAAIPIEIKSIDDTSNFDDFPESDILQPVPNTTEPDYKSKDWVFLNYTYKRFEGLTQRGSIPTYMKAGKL

[12] = target: Mitogen-activated protein kinase 10 (Homo sapiens) (UniProt P53779); assay: Inhibition of human recombinant JNK3 at 40 nM in presence of ATP by radiometric assay relative to control
Mitogen-activated protein kinase 10 (Homo sapiens), sequence (P53779 whole entry): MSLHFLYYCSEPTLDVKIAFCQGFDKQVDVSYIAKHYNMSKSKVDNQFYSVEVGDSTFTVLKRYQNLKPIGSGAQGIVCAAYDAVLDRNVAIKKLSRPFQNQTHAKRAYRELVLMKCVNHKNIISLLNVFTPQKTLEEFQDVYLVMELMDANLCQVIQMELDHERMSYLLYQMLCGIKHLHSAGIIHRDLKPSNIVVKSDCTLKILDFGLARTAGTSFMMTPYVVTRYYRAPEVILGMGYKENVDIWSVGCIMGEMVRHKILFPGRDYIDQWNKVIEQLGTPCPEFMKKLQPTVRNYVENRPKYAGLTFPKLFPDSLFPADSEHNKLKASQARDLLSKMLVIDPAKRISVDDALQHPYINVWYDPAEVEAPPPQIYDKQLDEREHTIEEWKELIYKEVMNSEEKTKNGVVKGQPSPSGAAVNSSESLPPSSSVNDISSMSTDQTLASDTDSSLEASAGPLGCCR

[13] = target: Calcium/calmodulin-dependent protein kinase type II subunit delta (Homo sapiens) (UniProt Q13557); assay: Inhibition of human recombinant CaMK2d at 40 nM related to control ULK1
Calcium/calmodulin-dependent protein kinase type II subunit delta (Homo sapiens), sequence (Q13557 whole entry): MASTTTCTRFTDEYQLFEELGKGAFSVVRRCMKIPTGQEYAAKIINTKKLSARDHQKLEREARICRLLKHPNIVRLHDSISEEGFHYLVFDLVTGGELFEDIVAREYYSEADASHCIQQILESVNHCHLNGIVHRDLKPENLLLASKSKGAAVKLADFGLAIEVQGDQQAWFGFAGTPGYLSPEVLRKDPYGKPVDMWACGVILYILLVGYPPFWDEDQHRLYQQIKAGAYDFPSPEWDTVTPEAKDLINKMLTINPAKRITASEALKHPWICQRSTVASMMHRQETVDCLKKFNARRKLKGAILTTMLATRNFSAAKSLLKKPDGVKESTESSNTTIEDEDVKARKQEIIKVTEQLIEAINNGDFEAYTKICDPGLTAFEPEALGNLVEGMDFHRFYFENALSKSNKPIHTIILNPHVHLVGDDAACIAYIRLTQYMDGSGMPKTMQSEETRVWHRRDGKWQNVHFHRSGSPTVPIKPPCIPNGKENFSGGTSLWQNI

[14] = target: T3, Beta-adrenergic receptor kinase 1 (Homo sapiens) (UniProt P25098); assay: Inhibition of human recombinant BARK1 at 40 nM in presence of ATP by radiometric assay relative to control; how it was run: as §1
T3 sequence (whole entry): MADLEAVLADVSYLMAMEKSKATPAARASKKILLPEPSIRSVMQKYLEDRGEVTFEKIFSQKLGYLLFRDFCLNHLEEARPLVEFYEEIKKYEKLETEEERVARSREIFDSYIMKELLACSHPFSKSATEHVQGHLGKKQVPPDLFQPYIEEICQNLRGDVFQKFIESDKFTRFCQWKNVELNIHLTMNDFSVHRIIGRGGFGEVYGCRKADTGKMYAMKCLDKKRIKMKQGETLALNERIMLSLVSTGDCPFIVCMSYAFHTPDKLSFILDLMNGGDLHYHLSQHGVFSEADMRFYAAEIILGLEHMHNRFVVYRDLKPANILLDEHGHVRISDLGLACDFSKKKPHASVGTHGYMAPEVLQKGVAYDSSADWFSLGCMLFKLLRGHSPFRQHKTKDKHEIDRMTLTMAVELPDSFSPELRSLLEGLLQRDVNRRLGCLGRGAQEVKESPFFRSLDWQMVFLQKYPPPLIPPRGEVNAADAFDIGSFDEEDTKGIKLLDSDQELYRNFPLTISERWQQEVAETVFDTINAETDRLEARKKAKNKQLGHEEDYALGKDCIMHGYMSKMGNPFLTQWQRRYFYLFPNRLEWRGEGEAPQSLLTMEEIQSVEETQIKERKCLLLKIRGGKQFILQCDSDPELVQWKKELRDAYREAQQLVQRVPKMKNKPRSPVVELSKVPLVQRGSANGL

[15] = target: Tyrosine-protein kinase Fes/Fps (Homo sapiens) (UniProt P07332); assay: Inhibition of human recombinant FES at 40 nM in presence of ATP by radiometric assay relative to control
[16] = target: STE20-like serine/threonine-protein kinase (Homo sapiens) (UniProt Q9H2G2); assay: Inhibition of human recombinant SLK at 40 nM in presence of ATP by radiometric assay relative to control

What does the source list for `CNC(=O)c1ccccc1Oc1nc(Nc2cc(OC)c(OC)c(OC)c2)ncc1Br`?
inhibition [1]: 20%; inhibition [2]: 8%; fold change (FC) [3]: 0.03; fold change (FC) [4]: 0.16

For `CC(C)[C@H](NC(=O)c1cc(-c2cnn3cc(-c4ccc(OCCN5CCCCC5)cc4)cnc23)cs1)C(F)(F)F`, which fold change (FC) [5] is on record?
Its fold change (FC) is 0.67.

What about the inhibition [6] of the same compound?
The inhibition was 0%.

What about the inhibition [7] of the same compound?
Its inhibition is 10%.

For `O=C(N[C@@H](C1CC1)C(F)(F)F)c1cc(-c2cnn3cc(-c4ccc(F)cc4)cnc23)cs1`, which fold change (FC) [8] is on record?
The fold change (FC) was 0.01.

And the fold change (FC) [9]?
Its fold change (FC) is 0.

What about the inhibition [10] of the same compound?
Its inhibition is 0%.

What about the fold change (FC) [11] of the same compound?
Its fold change (FC) is 0.

And the inhibition [12]?
The inhibition was 0%.

And the fold change (FC) [13]?
The fold change (FC) was 0.01.

What about the inhibition [14] of the same compound?
Its inhibition is 3%.

What about the inhibition [15] of the same compound?
The inhibition was 15%.

What about the inhibition [16] of the same compound?
Its inhibition is 0%.
